Results reported in ChEMBL document CHEMBL4011627, “Hepatitis C Virus NS3/4A Protease Inhibitors Incorporating Flexible P2 Quinoxalines Target Drug Resistant Viral Variants” (J Med Chem, 2017).
pEC50, pKi: −log10 of the molar value.

Tests used:
Hepatitis C virus [1] = test: Antiviral activity against HCV genotype 1b Con1 harboring HCV genotype 1a H77 NS3 A156T mutant infected in human HuH7 cells assessed as inhibition of viral replication after 96 hrs by luciferase reporter gene assay; format: functional, cell-based, Hepacivirus hominis; settings: genotype 1b Con1, Huh-7, 96 h
Hepatitis C virus [2] = test: Antiviral activity against HCV genotype 1b Con1 harboring HCV genotype 1a H77 NS3 D168A mutant infected in human HuH7 cells assessed as inhibition of viral replication after 96 hrs by luciferase reporter gene assay; format: functional, cell-based, Hepacivirus hominis; settings: genotype 1b Con1, Huh-7, 96 h
Hepatitis C virus [3] = test: Antiviral activity against HCV genotype 1b Con1 harboring HCV genotype 1a H77 NS3 D168V mutant infected in human HuH7 cells assessed as inhibition of viral replication after 96 hrs by luciferase reporter gene assay; format: functional, cell-based, Hepacivirus hominis; settings: genotype 1b Con1, Huh-7, 96 h
Hepatitis C virus [4] = test: Antiviral activity against HCV genotype 1b Con1 harboring HCV genotype 1a H77 NS3 R155K mutant infected in human HuH7 cells assessed as inhibition of viral replication after 96 hrs by luciferase reporter gene assay; format: functional, cell-based, Hepacivirus hominis; settings: genotype 1b Con1, Huh-7, 96 h
[5] = Inhibition of HCV genotype 1a NS3/4A protease using Ac-DE-Dap(QXL 520)-EE-Abu-psi-[COO]AS-C(5-FAMsp)-NH2 as substrate preincubated for 1 hr followed by substrate addition; design: species or system Hepatitis C virus subtype 1a
In short: (§1)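 Protease domain at 2 nM preincubated 1 h at room temperature with inhibitor titrations (at least 12 concentrations) in 50 mM Tris, 5% glycerol, 10 mM DTT, 0.6 mM LDAO, 4% DMSO. Reaction started with fluorogenic substrate (200 nM final) and followed kinetically (ex 485/em 530 nm). Three independent data sets, fit globally to the Morrison equation for Ki.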

[6] = target: Hepatitis C virus serine protease, NS3/NS4A (Hepatitis C virus, UniProt A3EZI9+D2K2A8, D168A); test: Inhibition of HCV genotype 1a NS3/4A protease D168A mutant using Ac-DE-Dap(QXL 520)-EE-Abu-psi-[COO]AS-C(5-FAMsp)-NH2 as substrate preincubated for 1 hr followed by substrate addition; design: species or system Hepatitis C virus subtype 1a
In short: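 NS3/4A protease domain at 2 nM pre-incubated 1 h at room temperature with increasing inhibitor (at least 12 concentrations) in 50 mM Tris, 5% glycerol, 10 mM DTT, 0.6 mM LDAO, 4% DMSO. Reaction started with FRET substrate (final 200 nM), monitored kinetically (ex 485/em 530 nm). Three independent data sets; global Morrison fit for Ki.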

Hepatitis C virus [7] = test: Antiviral activity against HCV genotype 1b Con1 harboring HCV genotype 1a H77 NS3 infected in human HuH7 cells assessed as inhibition of viral replication after 96 hrs by luciferase reporter gene assay; format: functional, cell-based, Hepacivirus hominis; settings: genotype 1b Con1, Huh-7, 96 h
[8] = Inhibition of HCV genotype 3a NS3/4A protease using Ac-DE-Dap(QXL520)-EE-Abu-psi-[COO]AS-C(5-FAMsp)-NH2 as substrate preincubated for 1 hr followed by substrate addition; design: species or system Hepatitis C virus subtype 3a; in short: as §1

Row | Compound | pEC50 (Hepatitis C virus [1]) | pEC50 (Hepatitis C virus [2]) | pEC50 (Hepatitis C virus [3]) | pEC50 (Hepatitis C virus [4]) | pKi [5] | pKi [6] | pEC50 (Hepatitis C virus [7]) | pKi [8]
1 | COc1ccc2nc(C(C)C)c(O[C@@H]3C[C@H]4C(=O)N[C@]5(C(=O)NS(=O)(=O)C6CC6)C[C@H]5/C=C\CCCCC[C@H](NC(=O)OC(C)(C)C)C(=O)N4C3)nc2c1 | 7.59 | 7.82 | 7.63 | 8.30 | 8.37 | 6.62 | 8.84 | 
2 | COc1ccc2nc(Cl)c(O[C@@H]3C[C@H]4C(=O)N[C@]5(C(=O)NS(=O)(=O)C6(C)CC6)C[C@H]5/C=C\CCCCC[C@H](NC(=O)OC5CCCC5)C(=O)N4C3)nc2c1 | 8.36 | 9.01 | 8.96 | 9.25 | 9.36 | 7.59 | 9.82 | 7.21
3 | COc1ccc2nc(Cl)c(O[C@@H]3C[C@H]4C(=O)N[C@]5(C(=O)NS(=O)(=O)C6(C)CC6)C[C@H]5/C=C\CCCCC[C@H](NC(=O)OC(C)(C)C)C(=O)N4C3)nc2c1 | 8.05 | 8.97 | 9.31 | 9.40 | 8.95 | 7.11 | 9.74 | 7.27
4 | COc1ccc2nc(C(F)(F)F)c(O[C@@H]3C[C@H]4C(=O)N[C@]5(C(=O)NS(=O)(=O)C6(C)CC6)C[C@H]5/C=C\CCCCC[C@H](NC(=O)OC5CCCC5)C(=O)N4C3)nc2c1 | 7.12 | 8.07 | 7.94 | 8.16 | 8.09 | 6.96 | 8.39 | 6.36
5 | COc1ccc2nc(C)c(O[C@@H]3C[C@H]4C(=O)N[C@]5(C(=O)NS(=O)(=O)C6CC6)C[C@H]5/C=C\CCCCC[C@H](NC(=O)OC5CCCC5)C(=O)N4C3)nc2c1 | 8.54 | 8.58 | 8.36 | 9.05 | 9.03 | 7.50 | 9.96 | 6.83
6 | COc1ccc2nc(C(F)(F)F)c(O[C@@H]3C[C@H]4C(=O)N[C@]5(C(=O)NS(=O)(=O)C6(C)CC6)C[C@H]5/C=C\CCCCC[C@H](NC(=O)OC(C)(C)C)C(=O)N4C3)nc2c1 | 7.69 | 8.06 | 8.08 | 8.64 | 8.24 | 6.93 | 8.82 | 6.64
7 | COc1ccc2nc(C)c(O[C@@H]3C[C@H]4C(=O)N[C@]5(C(=O)NS(=O)(=O)C6(C)CC6)C[C@H]5/C=C\CCCCC[C@H](NC(=O)OC5CCCC5)C(=O)N4C3)nc2c1 | 8.40 | 8.67 |  | 8.96 | 8.95 | 7.44 | 9.89 | 6.92
8 | CCc1nc2ccccc2nc1O[C@@H]1C[C@H]2C(=O)N[C@]3(C(=O)NS(=O)(=O)C4CC4)C[C@H]3/C=C\CCCCC[C@H](NC(=O)OC3CCCC3)C(=O)N2C1 | 7.61 | 8.12 | 7.71 | 8.37 | 8.70 | 6.97 | 9.62 | 
9 | CCc1nc2ccc(OC)cc2nc1O[C@@H]1C[C@H]2C(=O)N[C@]3(C(=O)NS(=O)(=O)C4(C)CC4)C[C@H]3/C=C\CCCCC[C@H](NC(=O)OC3CCCC3)C(=O)N2C1 | 7.97 | 8.46 | 8.15 | 8.68 | 8.86 | 7.26 | 9.80 | 6.73
10 | COc1ccc2nc(C)c(O[C@@H]3C[C@H]4C(=O)N[C@]5(C(=O)NS(=O)(=O)C6CC6)C[C@H]5/C=C\CCCCC[C@H](NC(=O)OC(C)(C)C)C(=O)N4C3)nc2c1 | 8.23 | 8.37 | 8.50 | 8.93 | 8.47 | 7.29 | 9.41 | 6.82
11 | COc1ccc2nc(C(F)(F)F)c(O[C@@H]3C[C@H]4C(=O)N[C@]5(C(=O)NS(=O)(=O)C6CC6)C[C@H]5/C=C\CCCCC[C@H](NC(=O)OC5CCCC5)C(=O)N4C3)nc2c1 | 6.93 | 7.82 | 7.62 | 8.10 | 8.12 | 6.94 | 8.31 | 6.12
12 | CCc1nc2ccc(OC)cc2nc1O[C@@H]1C[C@H]2C(=O)N[C@]3(C(=O)NS(=O)(=O)C4(C)CC4)C[C@H]3/C=C\CCCCC[C@H](NC(=O)OC(C)(C)C)C(=O)N2C1 | 8.34 | 8.30 | 8.19 | 8.74 | 8.74 | 7.26 | 9.37 | 6.77
13 | COc1ccc2nc(C(C)C)c(O[C@@H]3C[C@H]4C(=O)N[C@]5(C(=O)NS(=O)(=O)C6(C)CC6)C[C@H]5/C=C\CCCCC[C@H](NC(=O)OC(C)(C)C)C(=O)N4C3)nc2c1 | 7.67 | 7.92 | 7.74 | 8.38 | 9.24 | 6.68 | 8.73 | 
14 | COc1ccc2nc(C(C)C)c(O[C@@H]3C[C@H]4C(=O)N[C@]5(C(=O)NS(=O)(=O)C6(C)CC6)C[C@H]5/C=C\CCCCC[C@H](NC(=O)OC5CCCC5)C(=O)N4C3)nc2c1 | 7.56 | 8.10 | 7.74 | 8.17 | 8.87 | 6.81 | 9.23 | 
15 | COc1ccc2nc(Cl)c(O[C@@H]3C[C@H]4C(=O)N[C@]5(C(=O)NS(=O)(=O)C6CC6)C[C@H]5/C=C\CCCCC[C@H](NC(=O)OC(C)(C)C)C(=O)N4C3)nc2c1 | 7.79 | 8.85 | 9.14 | 9.36 | 8.97 | 7.40 | 9.80 | 7.17
16 | COc1ccc2nc(C(F)(F)F)c(O[C@@H]3C[C@H]4C(=O)N[C@]5(C(=O)NS(=O)(=O)C6CC6)C[C@H]5/C=C\CCCCC[C@H](NC(=O)OC(C)(C)C)C(=O)N4C3)nc2c1 | 7.44 | 7.77 | 7.77 | 8.46 | 7.88 | 6.80 | 8.70 | 6.46
17 | CCc1nc2ccccc2nc1O[C@@H]1C[C@H]2C(=O)N[C@]3(C(=O)NS(=O)(=O)C4CC4)C[C@H]3/C=C\CCCCC[C@H](NC(=O)OC(C)(C)C)C(=O)N2C1 | 7.97 | 8.07 | 7.85 | 8.74 | 8.14 | 6.72 | 9.34 | 
18 | CCc1nc2ccc(OC)cc2nc1O[C@@H]1C[C@H]2C(=O)N[C@]3(C(=O)NS(=O)(=O)C4CC4)C[C@H]3/C=C\CCCCC[C@H](NC(=O)OC(C)(C)C)C(=O)N2C1 | 8.02 | 8.20 | 8.04 | 8.76 | 8.48 | 7.08 | 9.48 | 6.69
19 | COc1ccc2nc(C(C)C)c(O[C@@H]3C[C@H]4C(=O)N[C@]5(C(=O)NS(=O)(=O)C6CC6)C[C@H]5/C=C\CCCCC[C@H](NC(=O)OC5CCCC5)C(=O)N4C3)nc2c1 | 7.49 | 8.10 | 7.52 | 8.12 | 8.84 | 6.79 | 9.32 | 
20 | CCc1nc2ccc(OC)cc2nc1O[C@@H]1C[C@H]2C(=O)N[C@]3(C(=O)NS(=O)(=O)C4CC4)C[C@H]3/C=C\CCCCC[C@H](NC(=O)OC3CCCC3)C(=O)N2C1 | 7.93 | 8.44 | 7.92 | 8.68 | 8.91 | 7.28 | 9.85 | 6.68
21 | COc1ccc2nc(C)c(O[C@@H]3C[C@H]4C(=O)N[C@]5(C(=O)NS(=O)(=O)C6(C)CC6)C[C@H]5/C=C\CCCCC[C@H](NC(=O)OC(C)(C)C)C(=O)N4C3)nc2c1 | 8.80 | 8.63 | 8.80 | 9.10 | 8.44 | 7.28 | 9.52 | 6.92
22 | COc1ccc2nc(Cl)c(O[C@@H]3C[C@H]4C(=O)N[C@]5(C(=O)NS(=O)(=O)C6CC6)C[C@H]5/C=C\CCCCC[C@H](NC(=O)OC5CCCC5)C(=O)N4C3)nc2c1 | 8.45 | 8.88 | 8.81 | 9.23 | 9.31 | 7.51 | 9.82 | 7.07
